A selection: hits, their analogues and other compounds. The true share with any hit is near 9.3%.
E coli WT exp = growth inhibitors of wild-type E. coli, primary screen, strain BW25113, expanded library, OD600; OD600 absorbance; growth inhibition, % at 100 µM; hit rate 0.15% among 98,000; AID 710, 2007;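 active = growth inhibition above about 50% at one test dose, limit read from the data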;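 also: growth measured after 20 h incubation at 37 °C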
D1 mod = D1 CRE-luciferase signal change, two-sided – cell-based, HEK293 D1, dopamine EC30, D1 allosteric modulator project, primary screen; D(1A) dopamine receptor (Homo sapiens), P21728; dopamine EC30 potentiation; actives deviate in either direction; B-score at 10 µM; hit rate 5.9% among 58,000; AID 641, 2007;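 active = luminescence count or its row- and column-corrected plate score outside the 99.7% band of the plate's sample wells, on either side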
DAT uptake mod = changed hDAT dopamine uptake under cocaine IC80, either direction, primary screen, cocaine antagonist project, cell-based, LLC-PK1 hDAT, [14C]-dopamine uptake, MLSMR | Sodium-dependent dopamine transporter (Homo sapiens), Q01959 | LLC-PK1 hDAT cells, [14C]-dopamine uptake with cocaine IC80; actives deviate in either direction | B-score at 10 µM | hit rate 1.3% among 110,000 | AID 449768, 2010;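 active = Z score or B-score, a plate-position-corrected score, falls beyond the plate's 99.7% confidence bounds, in either direction; inactive = both scores lie inside the 99.7% bounds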;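 also: scored against the spread of the other compound wells on the same plate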
Target sequence (Q01959 whole entry, looked up): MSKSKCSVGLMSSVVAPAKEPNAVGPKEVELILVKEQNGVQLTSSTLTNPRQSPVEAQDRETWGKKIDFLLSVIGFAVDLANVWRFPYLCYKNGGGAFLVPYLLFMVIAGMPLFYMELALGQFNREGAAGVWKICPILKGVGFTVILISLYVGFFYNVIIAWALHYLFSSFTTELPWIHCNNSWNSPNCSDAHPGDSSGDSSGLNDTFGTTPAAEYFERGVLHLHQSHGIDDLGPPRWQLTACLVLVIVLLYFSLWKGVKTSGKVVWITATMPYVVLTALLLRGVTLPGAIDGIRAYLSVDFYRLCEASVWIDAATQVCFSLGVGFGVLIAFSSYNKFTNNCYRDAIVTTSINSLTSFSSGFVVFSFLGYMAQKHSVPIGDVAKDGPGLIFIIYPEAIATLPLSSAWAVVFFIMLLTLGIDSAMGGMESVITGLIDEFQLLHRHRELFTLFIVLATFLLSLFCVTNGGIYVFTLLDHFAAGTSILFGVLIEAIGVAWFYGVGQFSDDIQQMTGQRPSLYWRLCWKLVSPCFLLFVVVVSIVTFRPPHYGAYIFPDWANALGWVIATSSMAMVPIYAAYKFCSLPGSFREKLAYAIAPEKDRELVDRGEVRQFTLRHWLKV
PostGolgi yeast = phenotypic screen on post-Golgi transport, primary screen | post-Golgi transport phenotypic cell assay | inhibition, % at 10 µM | hit rate 0.9% among 98,000;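 also: yeast cells grown in 1536-well plates; yeast grown about 18 h at 30C before absorbance read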
tolC growth inh = growth inhibitors of E. coli tolC mutant, primary screen, strain BW25113 ΔtolC::kan, 384-well | OD615 | growth inhibition, % at 10 µM (by protocol) | hit rate 2.2% among 65,000 | AID 573, 2007;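 active = growth inhibition at or above a cutoff equal to the mean over every tested compound plus 3 SD, cut at about 60% in these data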;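 also: growth measured after 20 h incubation at 37 °C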
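Test system: E. coli BW25113 ΔtolC::kan bacteria | Medium: Kanamycin-containing LB broth (50 µg/mL) | Dosing: One dose of 10 µM final | Times: 20 h incubation with compound, 37 °C | Detection: Optical density read at 615 nm | Read-out basis: Percent growth inhibition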
PostGolgi ctrl = growth inhibition of yeast control strain, primary screen, counter-screen for post-Golgi transport modulator project; efflux-deficient yeast background strain, growth absorbance A615, 16 h; inhibition, % at 10 µM; hit rate 5% among 98,000
D1 PAM confirm = D1 receptor positive allosteric modulators, retest, confirmation, cell-based, HEK293 D1, CRE-luciferase, duplicate; shares compounds with D1 mod; dopamine EC30 potentiation; stronger effect = higher value; luminescence at 10 µM; hit rate 88% among 2,200; AID 642, 2007;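 active = luminescence in either of two replicates above the same-plate mean plus 3 SD of the low-dose dopamine control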
D1 ag no DA = D1 receptor agonism without dopamine, confirmation, mechanism study for D1 allosteric modulator project, cell-based, HEK293 D1, CRE-luciferase, secondary assay 1. hit rate 0.8% among 1,900. luminescence, no dopamine; stronger effect = higher value. luminescence at 10 µM. shares compounds with D1 mod; in the data active = luminescence above about 3900
Isoprot counter = counter-screen for D1 modulators: isoproterenol response in HEK293 cells; HEK293 D1 CRE-luciferase, isoproterenol EC30 counter-screen; calls only at 10 µM; hit rate 63% among 2,200; shares compounds with D1 mod; AID 647;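 active = luminescence in either replicate above plate mean of wells with a partly effective reference agonist dose plus 3 SD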;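 also: isoproterenol raises cAMP through native beta-adrenoceptor Gs so signal bypasses D1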
* marks the source's active call; other numbers are inactive results; i = inactive; nt = no result given; + = active, no number. Rule as the data show it, unless noted: active = inhibition above about 30%; inactive = the rest.

SMILES	E coli WT exp	D1 mod	DAT uptake mod	PostGolgi yeast	tolC growth inh	PostGolgi ctrl	D1 PAM confirm	D1 ag no DA	Isoprot counter
O=C(NNS(=O)(=O)c1ccccc1)C1CCN(S(=O)(=O)c2ccc(Cl)cc2)CC1	-5.0	nt	-0.618	3.4	nt	-5.0	nt	nt	nt
Cc1noc(C)c1S(=O)(=O)N1CCCC(C(=O)NCc2ccccn2)C1 (stereo not drawn)	4.0	4.17*	-0.319	6.1	-17.6	0.3	6380*	1568	i
COC(C/C=C\C(=O)[C@@H](C)OCc1ccccc1)OC	nt	nt	-0.875	nt	nt	nt	nt	nt	nt
CN1Cc2cc(C(=O)c3cc(Cl)cc(CSc4ncccn4)c3O)cnc2NC1=O	-7.0	4.49*	-0.736	13.9	12.9	12.2	8560*	nt	+
Cc1c(-c2ccc(F)cc2)nc(N)c(C#N)c1-c1ccco1	-4.0	5.83*	-0.52	1.6	-20.9	8.3	8280*	nt	i
Nc1nc(CSCc2ccccc2)nc(N2CCOCC2)n1	-4.0	4.33*	0.248	15.3	-13.5	6.9	12172*	1852	+
CSc1nc2c(c(=O)n1Cc1ccccc1)SC(C)C2 (stereo not drawn)	-4.0	5.38*	0.428	8.9	16.1	16.7	8668*	1704	+
C=CCSc1nc2c(c(=O)[nH]c(=O)n2C)n1CC	1.0	3.38	-1.12	27.7	0.5	-4.5	nt	nt	nt
Cc1ccc(NC(=O)Nc2nc(-c3ccc(C)s3)cs2)cc1	-7.0	nt	-0.495	-5.7	nt	1.4	nt	nt	nt
Cc1ccc(Nc2nnc(SCc3cc(=O)n4ccsc4n3)s2)c(C)c1	3.0	2.55*	0.945	18.7	37.3	12.2	6736*	1632	i
COc1ccc2nc(NC(=O)C(NS(=O)(=O)c3cccs3)C(C)C)sc2c1 (stereo not drawn)	-9.0	-0.938	0.533	-7.0	16.3	2.1	nt	nt	nt
CC(=O)Nc1cc2c(cc1C(=O)C(C)C)OCCO2	4.0	5.27*	0.857	-8.0	8.1	-3.3	14100*	nt	+
CCSc1nc2c(c(=O)[nH]c(=O)n2C)n1C/C=C(/C)Cl	-6.0	14*	-0.041	5.2	12.8	1.0	19268*	1408	+
CCOC(=O)c1cccc(NC(=O)CCc2nc(-c3ccccc3F)no2)c1	-1.0	3.03*	-1.86	-8.0	-11.8	5.0	7612	2088	i
COc1c(Cl)cc(Cl)cc1C(=O)Nc1ccccc1N1CCN(C(C)=O)CC1	nt	-0.336	nt	nt	-1.9	nt	nt	nt	nt
COc1ccc(-c2nn3cnnc3s2)cc1OC	8.0	12.8*	-0.781	1.0	5.8	-0.6	16540*	1640	+
Cc1nc(N2CCN(C(=O)c3ccco3)CC2)c2c3c(sc2n1)CCC3	-3.0	-0.571	-0.242	-3.9	25.6	3.9	nt	nt	nt
COc1ccccc1NC(=O)N1CCCC1C(=O)NCc1ccc2c(c1)OCO2 (stereo not drawn)	-12.0	nt	-1.46	-3.7	nt	-8.2	nt	nt	nt
Cc1ccc(CNC(=O)Nc2cccs2)cc1	5.0	nt	-0.245	-2.2	-5.9	10.1	nt	nt	nt
Cc1cccc(OCC(=O)Nc2ccc(N3CCN(S(C)(=O)=O)CC3)cc2)c1C	-11.0	-0.383	0.268	-1.1	-17.6	2.0	nt	nt	nt
Cc1nc(NS(=O)(=O)c2cccs2)c2c3c(sc2n1)CCC3	-3.0	0.648	0.765	-3.0	19.8	29.4	nt	nt	nt
Cc1ccc(NC(=O)c2cc(NC(=O)C3CC=CCC3C(=O)O)ccc2N2CCOCC2)cc1Cl (stereo not drawn)	3.0	nt	-0.254	9.2	nt	-3.4	nt	nt	nt
Cc1cc(C)n(CC(=O)n2c3c(c4ccccc42)CCCC3)n1	-5.0	5.67*	-0.961	-5.8	7.4	4.4	11600*	1728	i
Cc1ccccc1OCCNC(=O)c1ccccc1Sc1ccccc1C#N	-14.0	nt	0.101	-2.5	nt	-2.7	nt	nt	nt
Cn1c(=O)[nH]c(=O)c2[nH]c(N(Cc3ccccc3)Cc3ccccc3)nc21	-4.0	8.37*	1.28	18.2	24.5	-3.1	16252*	nt	+
SMILES	E coli WT exp	D1 mod	DAT uptake mod	PostGolgi yeast	tolC growth inh	PostGolgi ctrl	D1 PAM confirm	D1 ag no DA	Isoprot counter
CCCCn1c(-c2ccccc2)cnc1SCC(=O)NCCc1ccc(OC)c(OC)c1	-16.0	nt	1.81	18.5	nt	11.7	nt	nt	nt
Cc1cc(NC(=O)C2CCC2)n(-c2ccccn2)n1	0.0	7.62*	1.63	-3.7	-8.6	1.8	20484*	1604	+
COc1ccc(CCN2C(=O)C(O)=C(C(C)=O)C2c2ccccc2OC)cc1OC (stereo not drawn)	1.0	nt	-0.272	-2.0	nt	-1.5	nt	nt	nt
CCCCCCc1nc2ccccc2c(=O)n1NC(=O)c1c(O)c2cccc3c2n(c1=O)CCC3	-3.0	nt	nt	0.5	nt	7.3	nt	nt	nt
CCCc1nc2sc3ccccc3c(=O)c2c(=O)n1Cc1ccco1	10.0	4.58*	nt	13.9	69.8*	-4.7	9128*	1636	i
COc1ccc(S(=O)(=O)N(C)CC(=O)Nc2cccc(C(C)=O)c2)cc1Cl	-15.0	nt	0.222	4.3	nt	-3.8	nt	nt	nt
CCc1nc2ccccc2n1Cc1ccc(OC)c(OC)c1	0.0	6.19*	-1.85	4.9	-0.2	2.2	18880*	1604	+
O=[N+]([O-])c1ccc(Cl)cc1Sc1nc2ccccc2o1	nt	nt	-1.24	nt	nt	nt	nt	nt	nt
CC1CCN(c2nc3c(c(=O)[nH]c(=O)n3C)n2Cc2ccccc2Cl)CC1	-9.0	6.17*	-0.82	-0.7	10.2	39.6*	14268*	1744	+
Cc1c(NC(=O)c2ccc3c(c2)OCO3)c(=O)n(-c2ccccc2)n1C	-9.0	nt	0.135	-6.4	-3.0	2.4	nt	nt	nt
N#CC1=C(N)N(c2ccccc2)C(c2cccc([N+](=O)[O-])c2)C1(C#N)C#N (stereo not drawn)	0.0	nt	-0.592	6.1	nt	1.5	nt	nt	nt
COc1cc2c(cc1OC)/C(=C/C#N)NC(C)(C)C2	7.0	10.1*	0.663	0.3	-2.1	7.0	16360*	1644	+
C=CCOC(=O)C1CC=CCC1C(=O)Oc1ccc(F)cc1F (stereo not drawn)	3.0	-0.493	-0.132	-0.3	10.9	7.1	nt	nt	nt
COc1ccc(NS(=O)(=O)c2c(C)cc(C)cc2C)cc1	-8.0	nt	0.644	-2.8	nt	21.0	nt	nt	nt
CCOC(=O)c1cnc(-n2nc(C)cc2C)nc1Nc1ccc(C)cc1	-20.0	nt	nt	-1.5	nt	1.9	nt	nt	nt
COC(=O)c1ccccc1NC(=O)CSc1nnc(-c2cccc(NC(C)=O)c2)n1C	5.0	nt	0.069	4.2	-8.5	7.3	nt	nt	nt
COCCCNC(=O)C1CCN(C(=O)Nc2ccc(Cl)cc2)CC1	-9.0	0.159	0.0414	5.0	-0.5	-1.6	nt	nt	nt
